# Measured values from ChEMBL document CHEMBL1123708, “Resolved cis- and trans-2-amino-5-methoxy-1-methyltetralins: central dopamine receptor agonists and antagonists” (1987).
# Active and inactive are the calls of the source. The rule behind the calls is not given here.
# Legend:
# [1] = test system: Rattus norvegicus; test: Induced locomotor stimulation in non pre-treated rats by 52 umol/kg s.c. administration.; assay type: functional
# [2] = molecular target: T1, Dopamine receptor (Rattus norvegicus) (UniProt P25115+P19020+P30729+P18901+P61169); test: In vivo displacement of DiPr-5,6-ADTN from Dopamine receptors in rat striatum; assay type: organism-based
# [3] = test system: Rattus norvegicus; test: Change in rectal temperature induced by DiPr-5,6-ADTN at a dose of 13 umol/kg of compound by subcutaneous administration; assay type: functional
# How it was run: (§1)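 Rats received DiPr-5,6-ADTN (0.25 μmol/kg sc) 100 min and test compound sc 40 min before death. Rectal temperature change (°C) was recorded between 60 and 100 min after DiPr-5,6-ADTN. Values are mean ± SEM, n = 4, with Student's t test vs DiPr-5,6-ADTN alone.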
# [4] = test system: Rattus norvegicus; test: Locomotory activity was determined in non pretreated rats at a dose of 3.2 umol/kg by subcutaneous administration; assay type: functional
# How it was run: (§2)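 Untreated rats received test drug sc 5 min before a 30-min session in photocell motility meters, with accumulated counts recorded. Activity is expressed as percent of saline controls, mean ± SEM, n = 3-5. Gross behaviour was observed through a semitransparent mirror. Differences from saline controls were assessed by Student's t test.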
# [5] = test system: Rattus norvegicus; test: In vivo DOPA accumulation in non pre-treated rat limbic system following s.c. administration.; assay type: functional; conditions: sc
# How it was run: (§3)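 Rats without pretreatment received test drug sc 65 min and NSD 1015 (100 mg/kg ip) 30 min before death, with saline controls. DOPA was measured in limbic or striatal tissue. Dose for half-maximal change was estimated from 4-5-dose curves (n = 3-5), maximal level as % of control.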
# [6] = test system: Rattus norvegicus; test: In vivo DOPA accumulation in non pre-treated rat striatal system following s.c. administration.; assay type: functional; conditions: sc; how it was run: as §3
# [7] = test system: Rattus norvegicus; test: Induced locomotor stimulation in non pre-treated rats by 13 umol/kg s.c. administration.; assay type: functional
# [8] = test system: Rattus norvegicus; test: Locomotory activity was determined in non pretreated rats at a dose of 52 umol/kg by subcutaneous administration; assay type: functional; how it was run: as §2
# [9] = test system: Rattus norvegicus; test: In vivo DOPA accumulation in non pretreated rat limbic system by subcutaneous administration; I denotes inactive; assay type: functional, organism-based; how it was run: as §3
# [10] = test system: Rattus norvegicus; test: In vivo DOPA accumulation in non pretreated rat striatum system by subcutaneous administration; I denotes inactive; assay type: functional, organism-based; how it was run: as §3
# [11] = test system: Rattus norvegicus; test: In vivo DOPA accumulation in reserpine pretreated rat limbic system by subcutaneous administration; I denotes inactive; assay type: functional, organism-based
# How it was run: (§4)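 Rats received reserpine (5 mg/kg sc) 18 h, test drug sc 60 min and NSD 1015 (100 mg/kg ip) 30 min before death, with saline controls. Limbic or striatal DOPA was measured. Dose for half-maximal decrease was estimated from 4-7-dose curves (n = 3-5), minimal level as % of control.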
# [12] = test system: Rattus norvegicus; test: In vivo DOPA accumulation in reserpine pretreated rat striatum system by subcutaneous administration; I denotes inactive; assay type: functional, organism-based; how it was run: as §4
# [13] = molecular target: T1, Dopamine receptor (Rattus norvegicus); test: Ability to displace the Dopamine receptor agonist DiPr-5,6-ADTN from rat striatal binding sites in vivo at a dose of 52 umol/kg by subcutaneous administration; assay type: organism-based
# [14] = test system: Rattus norvegicus; test: Change in rectal temperature induced by DiPr-5,6-ADTN at a dose of 52 umol/kg of compound by subcutaneous administration; assay type: functional; how it was run: as §1
# [15] = test system: Rattus norvegicus; test: ((+)-UH-232) induced locomotor stimulation was determined in non pretreated rats at a dose of 52 umol/kg by subcutaneous administration; assay type: functional
# [16] = test system: Rattus norvegicus; test: In vivo DOPA accumulation in reserpine pretreated rat striatum system by subcutaneous administration; assay type: functional; how it was run: as §4
# [17] = test system: Rattus norvegicus; test: Locomotory activity was determined in non pretreated rats at a dose of 52 umol/kg by subcutaneous administration; I denotes inactive; assay type: functional; how it was run: as §2
# [18] = test system: Rattus norvegicus; test: Locomotory activity was determined in reserpine pretreated rats at a dose of 52 umol/kg by subcutaneous administration. Value is the accumulation counts/30 min; assay type: functional
# How it was run: (§5)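 Rats were given reserpine 5 mg/kg sc 18 h beforehand, then test drug sc immediately before the activity session. Motor activity was recorded by photocells in motility meters as accumulated counts over 30 min, mean ± SEM, n = 3-4. Gross behaviour was watched for signs of stimulation. Reserpine-only controls were included.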
# [19] = test system: Rattus norvegicus; test: Change in rectal temperature induced by DiPr-5,6-ADTN at a dose of 40 umol/kg of compound by subcutaneous administration; assay type: functional; how it was run: as §1
# [20] = molecular target: T1, Dopamine receptor (Rattus norvegicus); test: Ability to displace the Dopamine receptor agonist DiPr-5,6-ADTN from rat striatal binding sites in vivo at a dose of 40 uM/kg by subcutaneous administration; assay type: organism-based
# [21] = test system: Rattus norvegicus; test: Change in rectal temperature induced by DiPr-5,6-ADTN at a dose of 10 umol/kg of compound by subcutaneous administration; assay type: functional; how it was run: as §1
# [22] = molecular target: T1, Dopamine receptor (Rattus norvegicus); test: Ability to displace the Dopamine receptor agonist DiPr-5,6-ADTN from rat striatal binding sites in vivo at a dose of 10 uM/kg by subcutaneous administration; assay type: organism-based
# [23] = test system: Rattus norvegicus; test: In vivo DOPA accumulation in reserpine pretreated rat limbic system by subcutaneous administration; assay type: functional; conditions: sc; how it was run: as §4
# [24] = test system: Rattus norvegicus; test: In vivo % increase in DOPA accumulation in non pretreated rat limbic system after 52 umol/kg (sc); I denotes inactive; assay type: functional, organism-based
# [25] = test system: Rattus norvegicus; test: In vivo % increase in DOPA accumulation in non pretreated rat striatum system after 52 umol/kg (sc); I denotes inactive; assay type: functional, organism-based
# [26] = molecular target: T1, Dopamine receptor (Rattus norvegicus); test: Ability to displace the Dopamine receptor agonist DiPr-5,6-ADTN from rat striatal binding sites in vivo at a dose of 13 uM/kg by subcutaneous administration; assay type: organism-based
# [27] = test system: Rattus norvegicus; test: In vivo DOPA accumulation in non pretreated rat striatum system by subcutaneous administration; indicates 40-80% increase in limbic system after 52 umol/kg (sc); assay type: functional, organism-based; how it was run: as §3
# [28] = test system: Rattus norvegicus; test: In vivo DOPA accumulation in non pretreated rat limbic system by subcutaneous administration; indicates 40-80% increase in limbic system after 52 umol/kg (sc); assay type: functional, organism-based; how it was run: as §3
# [29] = test system: Rattus norvegicus; test: In vivo DOPA accumulation in non pretreated rat striatum system by subcutaneous administration; denotes inactive; assay type: functional, organism-based; how it was run: as §3
# [30] = test system: Rattus norvegicus; test: Locomotory activity was determined in reserpine pretreated rats at a dose of 204 umol/kg by subcutaneous administration. Value is the accumulation counts/30 min; assay type: functional; how it was run: as §5
# [31] = molecular target: T1, Dopamine receptor (Rattus norvegicus); test: Ability to displace the Dopamine receptor agonist DiPr-5,6-ADTN from rat striatal binding sites in vivo at a dose of 52 uM/kg by subcutaneous administration; assay type: organism-based
# [32] = test system: Rattus norvegicus; test: Induced locomotor stimulation was determined in non pretreated rats at a dose of 52 uM/kg by subcutaneous administration; assay type: functional; how it was run: as §2
Structure (SMILES),Activity [1] [%],Binding [2] [%],Body temp change [3] [°C],Activity [4] [%],ED50 [5] [µmol/kg],ED50 [6] [µmol/kg],Activity [7] [%],Temperature [3] [°C],also measured
CCCN[C@@H]1CCc2c(O)cccc2[C@@H]1C,125,66,0.1,114,9,16,107,–,–
CCN[C@@H]1CCc2c(OC)cccc2[C@@H]1C,–,36,–,108,5.3,4.8,69,1.33,Activity [8]: 60%
CCCN(CCC)[C@@H]1CCc2c(O)cccc2[C@H]1C,97,–,–,–,–,–,–,–,ED50 [9]: inactive; ED50 [10]: inactive; ED50 [11]: inactive; ED50 [12]: inactive
CN[C@@H]1CCc2c(OC)cccc2[C@@H]1C,29,51,–,86,4.7,1.8,35,-0.25,Binding [13]: 20%; Temperature [14]: 0.93 °C; Activity [15]: 9%
CCCCN[C@@H]1CCc2c(OC)cccc2[C@@H]1C,–,76,–,113,18,20,82,-0.25,Activity [8]: 135%
CCN(CC)[C@@H]1CCc2c(O)cccc2[C@@H]1C,19,49,0.2,113,13,6.5,63,–,–
CCCN(CCC)[C@@H]1CCc2c(OC)cccc2[C@H]1C,–,–,–,–,–,–,–,–,ED50 [9]: inactive; ED50 [10]: inactive; ED50 [16]: inactive; ED50 [11]: inactive; Activity [17]: 88%
CCCN(CCC)[C@@H]1CCc2c(O)cccc2[C@@H]1C,102,–,–,110,110,9.4,–,–,Activity [18]: 6 counts/30 min; Body temp change [19]: 1.7 °C; ED50 [11]: inactive; Binding [20]: 21%; Body temp change [21]: 1.7 °C; Binding [22]: 61%; ED50 [12]: inactive
CCN[C@@H]1CCc2c(O)cccc2[C@@H]1C,62,64,-0.5,83,15,6,95,–,–
CN[C@@H]1CCc2c(O)cccc2[C@@H]1C,–,54,–,143,5.5,7.5,73,0.15,Activity [8]: 47%
CCN(CC)[C@H]1CCc2c(O)cccc2[C@H]1C,40,–,0.22,–,–,–,100,–,Activity [18]: 5 counts/30 min; ED50 [23]: 1.4 µmol/kg; ED50 ([16]; sc): 1.6 µmol/kg; ED50 [24]: inactive; ED50 [25]: inactive; Binding [26]: 70%
CCCCN(CCCC)[C@H]1CCc2c(O)cccc2[C@H]1C,–,–,-0.7,–,–,–,87,–,Activity [18]: 6 counts/30 min; ED50 [11]: inactive; ED50 [12]: inactive; Binding [26]: 124%
CCCCN(CCCC)[C@@H]1CCc2c(O)cccc2[C@@H]1C,82,–,-0.43,–,–,–,89,–,ED50 [27]: Weak activity; ED50 [28]: Weak activity; Binding [26]: 96%
C[C@H]1c2cccc(O)c2CC[C@H]1N,–,98,–,94,–,–,86,-0.7,Activity [8]: 97%; ED50 [9]: inactive; ED50 [29]: inactive
CCCN(CCC)[C@H]1CCc2c(OC)cccc2[C@@H]1C,82,–,–,–,–,–,–,–,ED50 [9]: inactive; ED50 [10]: inactive; ED50 [11]: inactive; ED50 [12]: inactive
COc1cccc2c1CC[C@@H](N)[C@H]2C,–,83,–,136,4.4,4.2,88,-1.33,Activity [8]: 62%
C[C@H]1c2cccc(O)c2CC[C@H]1N(C)C,1,39,1.48,76,5.5,3.4,11,–,–
C[C@@H]1c2cccc(O)c2CC[C@@H]1N(C)C,15,–,0.88,–,8.5,8.5,34,–,ED50 [23]: 28 µmol/kg; Body temp change [14]: 1.82 °C; ED50 ([16]; sc): 25 µmol/kg; Activity [30]: 7 counts/30 min; Binding [31]: 22%; Binding [26]: 63%; Activity [32]: 4%
CCCCN(CCCC)[C@@H]1CCc2c(OC)cccc2[C@@H]1C,96,–,-0.27,–,–,–,96,–,ED50 [9]: inactive; ED50 [10]: inactive; Binding [26]: 115%
